A selection: hits, their analogues and other compounds. The true share with any hit is near 2.1%.
MEKK3 PB1 HTS – modulators of MEKK3-MEK5 PB1 binding, primary screen, biochemical, wildtype MEKK3, multiplex bead flow cytometry, Alexa488-MEK5 | bead-based flow cytometry, Alexa488-MEK5 binding to MEKK3; actives lie on both sides; 0 = blocked by unlabeled MEK5, 100 = vehicle | binding response (% of control), % at 10 µM | hit rate 1.4% among 290,000 | AID 1529, 2009;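 active = binding response more than 3 SD above or below the average of its plate-row segment, actives on both sides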;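 also: Alexa488 bead fluorescence after subtracting the streptavidin-only scavenger bead signal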
GSK3 alpha inh – blockers of GSK3A enzyme activity – biochemical, luminescence, cell-free homogeneous, HTS, primary screen | hit rate 0.1% among 320,000 | Glycogen synthase kinase-3 alpha (Homo sapiens), P49840 | AID 2650, 2010 | GSK-3 alpha kinase, ADP-Glo luminescence, 60 min | inhibition, % at 10 µM;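 active = more than half of replicates show inhibition above 20%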;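 also: GST-tagged GSK-3 alpha with peptide substrate and 25 µM ATP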
MEKK2 WT-MEK5 – modulators of MEK5 binding to wildtype MEKK2, primary screen, biochemical, multiplex bead flow cytometry, Alexa488-MEK5; Mitogen-activated protein kinase kinase kinase 2 (Homo sapiens), Q9Y2U5; Alexa488-MEK5 binding to MEKK2 WT; actives lie on both sides; binding response (% of control), % at 10 µM; hit rate 1.1% among 290,000; AID 1531, 2009; in the data active = binding response below about 67% or above about 130%
STK33 inh – inhibitors of purified STK33 kinase, primary screen, biochemical, ADP-Glo luminescence, homogeneous, cell-free | Serine/threonine-protein kinase 33 (Homo sapiens), Q9BYT3 | MBP phosphorylation | inhibition, % at 10 µM | hit rate 0.073% among 320,000;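 active = inhibition at or above 25%, using the most active replicate where run in duplicate; inactive = inhibition below 25%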
MEKK2 mut-MEK5 – MEK5 binding signal on mutant MEKK2 PB1, primary screen, biochemical, multiplex bead flow cytometry, Alexa488-MEK5. Alexa488-MEK5 binding to MEKK2 mutant. percent response, % at 10 µM. hit rate 0.35% among 290,000. AID 1530, 2009; in the data active = percent response above about 24%, passing the limit was not always enough
GSK3B inh – human GSK3beta kinase inhibitors, primary screen, biochemical, cell-free homogeneous, HTS; hit rate 0.038% among 300,000; activity score (negative = inhibition), % at 10 µM; GST-GSK3beta kinase, ADP-Glo luminescence, 60 min; stronger effect = lower value; AID 2097, 2009; Glycogen synthase kinase-3 beta (Homo sapiens), P49841;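 active = more than half of replicate wells score below -50%, meaning over 50% inhibition versus plate controls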
Target sequence (P49841 whole entry, looked up): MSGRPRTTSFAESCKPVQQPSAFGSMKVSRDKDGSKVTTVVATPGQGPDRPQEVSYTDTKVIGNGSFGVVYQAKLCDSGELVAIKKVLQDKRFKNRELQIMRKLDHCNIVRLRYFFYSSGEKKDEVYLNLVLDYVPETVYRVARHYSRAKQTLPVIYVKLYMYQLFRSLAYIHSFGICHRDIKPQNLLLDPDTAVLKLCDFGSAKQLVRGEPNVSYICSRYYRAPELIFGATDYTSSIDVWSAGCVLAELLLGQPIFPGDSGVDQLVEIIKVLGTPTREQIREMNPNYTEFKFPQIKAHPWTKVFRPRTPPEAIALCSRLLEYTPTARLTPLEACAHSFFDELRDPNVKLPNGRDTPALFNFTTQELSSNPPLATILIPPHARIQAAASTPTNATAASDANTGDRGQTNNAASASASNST
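Test system: GST-fused GSK3beta enzyme, cell-free | Quantity: 1.6 ng GST-GSK3beta enzyme per well | Reagent: 25 µM ATP with peptide substrate | Schedule: 60 min enzyme reaction, room temperature | Signal: Luminescent ADP-Glo measurement of ADP formed | Read-out basis: Score relative to plate controls | Control set: DMSO and 20 µM GW8510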
Each line names hits and unclear results; the compound was inactive in the other large screens; [ ] = another dose, or the depositor's remark.

Cc1[nH]nc2c1C(c1ccc(F)cc1)C1=C(CC(C)(C)CC1=O)N2 (stereo not given)	GSK3B inh -56 (no result: STK33 inh)
COC(=O)c1cccc(Nc2nc(-c3cccnc3)nc3ccccc23)c1	none
Cc1ccccc1OCCC(=O)OCC(=O)NCCNC(=O)COC(=O)CCOc1ccccc1C	none (no result: MEKK3 PB1 HTS, MEKK2 WT-MEK5, MEKK2 mut-MEK5)
COc1ccc(NC(=S)NN2C(C)CCCC2C)cc1 (stereo not given)	none
CN(C)c1ccc(/C=C/c2ccc3ccccc3n2)cc1	none
Cc1c(C(=O)O)cccc1-c1ccc(/C=C2/NC(=O)N(c3ccccc3)C2=O)o1	MEKK2 WT-MEK5 -10
COc1ccccc1NC(=O)Nc1ncccc1C	STK33 inh 30.0 (no result: MEKK3 PB1 HTS, MEKK2 WT-MEK5, MEKK2 mut-MEK5)
COc1ccccc1NS(=O)(=O)c1cccc(NC(=O)Nc2ccc(Cl)cc2)c1	MEKK2 WT-MEK5 147
Cc1[nH]nc2c1C(c1cccc(O)c1)C1=C(CC(C)(C)CC1=O)N2 (stereo not given)	GSK3 alpha inh 97, GSK3B inh -92
CCOc1cccc2sc(N(CCN(C)C)C(=O)c3cc4ccccc4cc3OC)nc12	MEKK2 WT-MEK5 149
N#C/C(=C\c1sc(N2CCOCC2)nc1-c1ccccc1)C(=O)Nc1cccc2ccccc12	MEKK3 PB1 HTS 135 (no result: GSK3 alpha inh, STK33 inh, GSK3B inh)
NCc1cccc(CNc2ccc([N+](=O)[O-])cc2C(N)=O)c1	GSK3 alpha inh 84 (no result: MEKK3 PB1 HTS, MEKK2 WT-MEK5, MEKK2 mut-MEK5, GSK3B inh)
COc1ccc(Nc2sc(C(=O)c3ccc(Cl)cc3)c(N)c2C(=O)Nc2ccccc2OC)cc1	none
CCN(CC)CCNC(=O)C(=O)NCC1OCCN1S(=O)(=O)c1ccc(Cl)cc1 (stereo not given)	MEKK2 WT-MEK5 142
CCc1ccc(N2CC(C(=O)NC3CCCCC3C)CC2=O)cc1 (stereo not given)	none
COCCOC(=O)/C(=C/c1ccc(OC(=O)c2ccccc2)cc1)C(C)=O	MEKK2 WT-MEK5 4.0
CC(C)(C)c1ccc(C(=O)N/C(=C\c2ccco2)C(=O)Nc2ccccc2C(=O)O)cc1	none
N/C(=C\C(=O)c1cc(Cl)ccc1O)C(Cl)(Cl)Cl	MEKK2 WT-MEK5 -3.0
Cc1cc(N2CCN(C)CC2)nc2ccc(NC(=S)NCCN3CCc4ccccc4C3)cc12	MEKK2 WT-MEK5 158
COc1cc(/C=N\Nc2nc3ccccc3[nH]2)cc(OC)c1OC	none
Cc1ccc(S(=O)(=O)N2CCN(C(=O)c3ccc4ccccc4n3)CC2)c(C)c1	none (no result: MEKK3 PB1 HTS, MEKK2 WT-MEK5, MEKK2 mut-MEK5, GSK3B inh)
CC1(C)Cc2nc3sc4c(SCC(=O)O)ncnc4c3cc2CO1	GSK3 alpha inh 76
CC1(C)COCN1C(=O)c1ccc(Cl)c(Cl)c1	none
COC(=O)Cn1c(=NC(=O)c2ccc(OC)c(OC)c2)sc2cc(OC)ccc21	none
O=C(NCCCO)c1cc2c([nH]c3ccccc32)c(-c2ccccc2)n1	STK33 inh 29
Cc1ccc(C(C)C)c(OCC(=O)Nc2ccc3c(c2)nc(CCN2CCCCC2)n3C)c1	MEKK2 WT-MEK5 141
OCC1CCN(Cc2cn(Cc3ccccc3)nc2-c2cc3ccccc3o2)CC1	none
CCOC(=O)C(OC(=O)c1sc(=S)n(C)c1C)C(C)=O (stereo not given)	none
O=C(C1=COCCO1)N1CCN(S(=O)(=O)c2cccc(F)c2)CC1	none (no result: MEKK3 PB1 HTS, MEKK2 WT-MEK5, MEKK2 mut-MEK5, GSK3B inh)
Nc1cc(C(=O)O)c(N)c2c1C(=O)c1ccccc1C2=O	GSK3 alpha inh 55, STK33 inh 77
CCOc1ccc(OCCC(=O)N(CC)CC(=O)Nc2c(F)cccc2F)cc1	none (no result: MEKK3 PB1 HTS, MEKK2 WT-MEK5, MEKK2 mut-MEK5, GSK3B inh)
NS(=O)(=O)c1ccc(CCNC(=S)NC2CCCC2)cc1	MEKK2 WT-MEK5 -10.0
COCCCN=CC1=C(O)CC(C)(C)CC1=O	none (no result: GSK3 alpha inh)
Nc1nc(NCCc2ccccc2)nc(NCCO)c1[N+](=O)[O-]	GSK3 alpha inh 93
CC(C)c1nc(SCC(=O)Nc2cccc3ccccc23)n[nH]1	none (no result: MEKK3 PB1 HTS, MEKK2 WT-MEK5, MEKK2 mut-MEK5, GSK3B inh)
CN1CCN(C(CNS(=O)(=O)c2ccc(Br)cc2)c2ccc3c(c2)OCO3)CC1 (stereo not given)	none (no result: MEKK3 PB1 HTS, MEKK2 WT-MEK5, MEKK2 mut-MEK5)
N#Cc1c(Cl)nc(-c2ccncc2)nc1-c1ccccc1	GSK3 alpha inh 75, GSK3B inh -62
Cc1cc(OCC(=O)NCc2ccncc2)c2c(C)cc(=O)oc2c1	none
CC1CCCCN1C(=O)c1cc(S(=O)(=O)N2CCOCC2)ccc1Cl (stereo not given)	none (no result: MEKK3 PB1 HTS, MEKK2 WT-MEK5, MEKK2 mut-MEK5, GSK3B inh)
O=C(Nc1c(O)c2ccccc2[nH]c1=O)c1ccco1	none
O=C(Cn1ncc2c([nH]c3ccccc32)c1=O)Nc1ccc(CN2CCCCC2)cc1	MEKK2 WT-MEK5 147, MEKK2 mut-MEK5 25
Nc1ccc(-c2c3ccc(=O)cc-3oc3cc(O)ccc23)cc1C(=O)O	MEKK2 mut-MEK5 27
Fc1ccccc1CNc1nc(-c2cccnc2)nc2ccccc12	MEKK2 WT-MEK5 21[inhibitor], MEKK2 mut-MEK5 31
O=C(O)c1ccc(NC(=O)c2cccc(C(=O)Nc3ccc(C(=O)O)cc3)n2)cc1	STK33 inh 34
Nc1c(C(=O)O)ccc2c1C(=O)c1ccccc1C2=O	GSK3 alpha inh 58, STK33 inh 52
COc1ccc(Cn2c(=O)c3[nH]cnc3n(-c3ccc(C)cc3)c2=O)cc1	none
COC(=O)c1ccc(N2CCN(C)CC2)c(NC(=O)c2sc3ccccc3c2Cl)c1	MEKK2 WT-MEK5 172
COc1ccccc1NC(=O)c1c(Nc2ccccc2C)sc(C(=O)Nc2cccc(Cl)c2)c1N	MEKK2 WT-MEK5 -3.0
O=C(O)c1ccc(Nc2nc(-c3cccnc3)nc3ccccc23)cc1	GSK3 alpha inh 61
CC(=O)c1ccc(N2CCN(S(=O)(=O)c3cc4c(cc3C)NC(=O)CO4)CC2)cc1	MEKK3 PB1 HTS 1.0[inhibitor], MEKK2 WT-MEK5 0.0[inhibitor] (no result: GSK3 alpha inh, STK33 inh)
NS(=O)(=O)c1cccc(NC(=O)c2ccc(NS(=O)(=O)c3cccc([N+](=O)[O-])c3)cc2)c1	none (no result: MEKK3 PB1 HTS, MEKK2 WT-MEK5, MEKK2 mut-MEK5, GSK3B inh)
O=C1CCN(S(=O)(=O)c2ccccc2)CCN1CCOCc1cccc(F)c1	none
Cc1ccc(-c2cc(C(=O)Nc3ccc(S(=O)(=O)N4CC(C)OC(C)C4)cc3)[nH]n2)c(O)c1 (stereo not given)	none
Clc1ccc(OCCN2CCCCC2)cc1Cl	none
O=C(O)Cc1ccc(N=Cc2c(O)ccc3ccccc23)cc1	STK33 inh 50
Oc1ccccc1CN1CCC(C(O)(c2ccccc2)c2ccccc2)CC1	none
CN1/C(=C\C(=S)NC(=O)c2ccccc2Cl)C(C)(C)c2ccccc21	MEKK2 WT-MEK5 1.0
O=C(O)c1cccc(Nc2nc(-c3cccnc3)nc3ccccc23)c1	STK33 inh 32
O=C(N/N=C/c1c(O)ccc2ccccc12)Nc1ccccc1	none (no result: MEKK3 PB1 HTS, MEKK2 WT-MEK5, MEKK2 mut-MEK5)
CCOc1cc(C(F)(F)F)cnc1/C(N)=N/O	none
